Compound activity from PubChem BioAssay.
UCH37 inh – inhibitors of human UCH37 deubiquitinase, primary screen, biochemical, Ub-AMC cleavage, fluorescence. inhibition, % (test concentration not listed). Ubiquitin carboxyl-terminal hydrolase isozyme L5 (Homo sapiens), Q9Y5K5. AID 588478, 2011. purified proteasome/UCH37. hit rate 0.33% among 330,000;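 active = mean inhibition over replicate wells above about 20%, limit read from the data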
Target sequence (Q9Y5K5 whole entry, looked up): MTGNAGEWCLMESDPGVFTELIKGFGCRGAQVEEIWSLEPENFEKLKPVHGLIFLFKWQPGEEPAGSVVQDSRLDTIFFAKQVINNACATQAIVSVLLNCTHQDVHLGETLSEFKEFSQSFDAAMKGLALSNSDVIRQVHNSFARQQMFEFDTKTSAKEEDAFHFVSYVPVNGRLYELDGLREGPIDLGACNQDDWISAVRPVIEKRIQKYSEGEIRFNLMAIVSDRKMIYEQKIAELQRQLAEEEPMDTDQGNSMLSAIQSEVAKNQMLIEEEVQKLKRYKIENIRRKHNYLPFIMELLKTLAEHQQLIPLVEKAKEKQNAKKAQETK
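Assay system: Proteasome-bound UCH37. Buffer or medium: pH 7.4 Tris-HCl (50 mM) with ovalbumin, ATP-MgCl2, DTT. Incubation: 30 min preincubation with enzyme, 25 min cleavage at room temperature. Measured by: fluorescence, ex 355 nm, em 460 nm. Read-out basis: percent inhibition. Control set: wells without proteasome as full block, compound-free enzyme plus substrate as uninhibited.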
XBP1 UPR activ – activators of adaptive XBP1 UPR arm, primary screen, cell-based, CHO-XBP1 luciferase reporter, luminescence, uHTS; activation, % at 20 µM; IRE1-XBP1 UPR activation; percent of tunicamycin response, DMSO as zero; hit rate 0.33% among 330,000;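 active = versus positive control, 20 µM dose yields 30% or more activation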
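Test system: CHO-XBP1 luciferase reporter cells | Buffer or medium: Serum-containing F12 medium, 10% FBS | Schedule: 6 h compound exposure at 37 °C, 5% CO2 | Detection: Steady-Glo luciferase glow luminescence, 10 min after reagent addition | Read-out basis: Activation, % of tunicamycin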
CHOP inh – inhibitors of CHOP promoter induction, primary screen, cell-based, unfolded protein response, luciferase reporter; CHO-K1 CHOP-promoter luciferase, tunicamycin-induced, 15-18 h; inhibition, % at 10 µM; hit rate 3.8% among 220,000; AID 2732, 2010;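 active = compounds that reduced the stress-induced luciferase reporter signal by more than about 70% of percent inhibition, limit read from the data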
CTSL1 counter – Fasciola hepatica cathepsin L1 inhibitors, primary screen, counter-screen for PFM18AAP inhibitor project, biochemical, QFRET, fluorogenic peptide substrate. hit rate 0.49% among 300,000. inhibition, % at 5.96 µM. recombinant F. hepatica cathepsin L1, Z-Leu-Arg-MCA fluorescence;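 active = inhibition above the mean of all tested compounds plus 3 SD, set per screening campaign, cut at about 17% in these data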
UPR CHOP act – activators of apoptotic CHOP UPR arm, primary screen, cell-based, CHO-CHOP luciferase reporter, luminescence, uHTS; UPR activation; percent of tunicamycin response over DMSO baseline; activation, % at 10 µM; hit rate 0.34% among 330,000; AID 449763, 2010;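 active = at 10 µM dose, activation of 40% or more, normalized to positive control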
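System: CHO-CHOP luciferase reporter cell line; amount: 500 cells/well; buffer or medium: F12 medium containing 10% fetal bovine serum; incubation: 6 h compound exposure at 37 °C after overnight seeding; measured by: luciferase luminescence after 10 min with Steady-Glo reagent; evaluation: % reporter activation, DMSO baseline versus tunicamycin full activation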
Hits are given with their value; – = inactive; · = no result given. The full list was thinned out, with hits kept by preference.

SMILES | UCH37 inh | XBP1 UPR activ | CHOP inh | CTSL1 counter | UPR CHOP act
CCOc1cc(N2CCOCC2)c(OCC)cc1NC(=O)COC(=O)c1cc2ccccc2cc1O | – | – | – | 58 | –
COc1ccc2c(c1)CC(C)CC2=NNC(=O)c1ccco1 (stereo not drawn) | – | · | · | · | ·
COc1ccc(-c2oc(=O)c3cc(OC)c(OC)cc3c2/C=C/c2ccc(OC(C)=O)cc2)cc1 | – | – | · | · | –
CCOC(=O)C(C(=O)Nc1nc2ccccc2s1)C1CCCCC1 (stereo not drawn) | – | – | 74.2 | – | –
CC(/C=C/c1ccccc1F)=NNC(=O)C(C)C | – | · | · | · | ·
CCCNC(=O)C(=O)NN=Cc1ccc(OCc2ccccc2)cc1 | – | · | · | · | ·
CCCCc1c(O)nc(SCC(=O)O)[nH]c1=O | – | – | – | – | –
Cc1cc(C)nc(/N=C2\NC(=O)CC(C(=O)O)N2c2ccc(Oc3ccccc3)cc2)n1 (stereo not drawn) | – | – | – | 37 | –
Cc1ccc[n+](/C(=C\C(=C=[N-])C#N)C(=O)c2ccc(Cl)cc2)c1 | 21 | – | – | – | –
CCC(Sc1nc(C)cc(=O)[nH]1)C(=O)Nc1sc2c(c1C#N)CCCC2 (stereo not drawn) | – | – | – | – | –
NC(=S)N/N=C/c1ccccc1OCCSc1ccc(Cl)cc1 | · | – | – | 25 | –
CC(=NNC(=O)Cc1cccn1C)c1ccccc1 | – | · | · | · | ·
O=C(Nc1cccc(Cl)c1)Nc1nnc(CC2=CCCCC2)s1 | – | – | 93 | – | –
Cc1ccc(-c2cc(C(=O)OCC(=O)Nc3ncc(C(F)(F)F)cc3Cl)c3ccccc3n2)cc1 | – | – | 83 | – | –
CCOC(=O)c1cnc2ccc(C)cc2c1Nc1ccc(N2CCOCC2)cc1 | – | – | 72 | – | –
Clc1ccc(CN2C3=NCCN3c3ccccc32)cc1 | – | – | 71 | – | –
O=C(O)CC/C(=C\c1ccc(N2CCCC2)c([N+](=O)[O-])c1)c1nc2ccccc2s1 | – | – | 95 | – | –
COc1ccc(N(CC(=O)Nc2c(C)n(C)n(-c3ccccc3)c2=O)S(=O)(=O)c2ccc(C)cc2)cc1 | – | – | – | – | –
Cc1cc(Br)ccc1SCC(=O)OCC(O)=C(C#N)c1nc2ccccc2[nH]1 | – | · | · | · | ·
CC(C)(C)c1ccc(O)c(/C=N\O)c1 | · | – | 77.5 | – | –
CC(C)Oc1cc(NC(=O)CSCC(=O)Nc2cccc(C(F)(F)F)c2)c(Cl)cc1Cl | – | – | 100 | – | –
O=C(CNC(=O)c1ccc(S(=O)(=O)N2CCCCC2)cc1)NN=Cc1ccco1 | – | · | · | · | ·
CSc1nnc(CSCc2ccc(Cl)cc2Cl)n1-c1ccccc1 | – | – | 79 | – | –
CC(C)(C)c1cccc(/C=N/O)c1O | · | – | 75.5 | – | –
O=C(CSc1ccccc1)NC(=O)NCc1ccccc1 | – | – | – | – | –
SMILES | UCH37 inh | XBP1 UPR activ | CHOP inh | CTSL1 counter | UPR CHOP act
CCCNC(=O)C(Cc1cccc(C#N)c1)NC(=O)c1ccc(C#N)cc1 (stereo not drawn) | – | – | · | · | –
O=C(CCN1CCN(c2ccccc2)CC1)NN=Cc1ccccc1O | – | · | · | · | ·
COCCNC(=O)CC(C)=NNC(=O)C(=O)NC1CCCCC1 | – | · | · | · | ·
C/C(=C/CCC(C)[C@H]1CC[C@@]2(C)C3=C(CC[C@]12C)[C@@]1(C)CCC(=O)C(C)(C)[C@@H]1CC3)C(=O)O (stereo partly drawn) | · | · | 74 | – | ·
C#C[C@]1(O)CC[C@H]2[C@@H]3CCc4cc(OC)ccc4[C@H]3CC[C@@]21C | – | – | 70 | – | –
COc1ccc(-c2nc(-c3ccc(Br)o3)no2)cc1 | – | – | 76 | – | –
Cc1ccc(S(=O)(=O)Nc2cc(=O)[nH]c(SCc3ccc(Cl)cc3)n2)cc1 | – | · | 86 | – | ·
O=C(O)c1cccc(NC(CNS(=O)(=O)c2ccc(Cl)cc2)c2ccccc2)c1 (stereo not drawn) | – | – | – | – | –
CN(C)C=Nc1nc2ncc(-c3ccc(Cl)cc3)c(N=CN(C)C)n2n1 | – | · | · | · | ·
CC1CN(S(=O)(=O)c2cccc(C(=O)OCCOc3ccccc3)c2)CC(C)O1 (stereo not drawn) | – | – | · | · | –
Cc1cccc2c1c1ccc3c(c1n2C)C(=O)C=CC3=O | · | · | 78 | · | ·
Cc1oc(C)c2c(=O)ccc3c(c12)OC(N)=C(C#N)C3c1ccccc1Cl (stereo not drawn) | – | – | 81 | – | –
Fc1ccc(Nc2nc(-c3ccncc3)nc3ccccc23)cc1 | – | – | 90 | – | –
CC(=NNC(=O)CC(C)C)c1ccc(Cl)c(Cl)c1 | – | · | · | · | ·
CC1CCC(C(C)C)C(OC(=O)COC(=O)c2ccc(=O)[nH]c2)C1 (stereo not drawn) | – | – | – | – | –
O=C1NN(c2cccc(Br)c2)C(=O)/C1=C\c1ccccc1 | – | – | · | – | –
CCN1CCc2c(C#N)c(N3CCCCC3)nc(N3CCOCC3)c2C1 | – | – | – | 18 | –
CCCCC(=O)NN=Cc1ccc(Sc2cccc3cccnc23)o1 | – | · | · | · | ·
COc1cccc(CN(Cc2ccco2)C(c2ccc(F)cc2)c2nnnn2C(C)(C)C)c1 (stereo not drawn) | – | – | – | – | –
COc1ccc(-c2cnnc(NN=Cc3ccc(-c4ccc([N+](=O)[O-])cc4)o3)n2)cc1 | – | · | · | · | ·
CC(Cn1nnc([N+](=O)[O-])n1)=NNC(=O)c1ccccc1 | – | · | · | · | ·
CC(OC(=O)CNC(=O)c1ccc(Cl)c(Cl)c1)C(=O)N1CCOCC1 (stereo not drawn) | – | – | · | 25 | –
Cc1ccc(/C=N/Nc2ccnc3cc(Cl)ccc23)c(C)c1 | · | – | 105 | – | –
Cc1ccc(/C=C/C(=O)NCc2cccs2)cc1 | – | – | – | – | –
COc1ccc(C=c2sc(=CC(=O)c3ccc(C)cc3)[nH]c2=O)c(OC)c1 | – | · | · | · | ·
SMILES | UCH37 inh | XBP1 UPR activ | CHOP inh | CTSL1 counter | UPR CHOP act
COc1ccc(C=NN2CCOCC2)cc1O | – | · | · | · | ·
Cc1ccc(N2CC(C(=O)Nc3nnc(SCC(=O)Nc4nc(C)cs4)s3)CC2=O)cc1 (stereo not drawn) | · | – | 71 | – | –
CC1CCc2nc(NC(=O)CN3CCN(Cc4ccc5c(c4)OCO5)CC3)sc2C1 (stereo not drawn) | – | – | 82.5 | – | –
COc1ccc(C=N/N=C2/NC(=O)C(CC(=O)NC(C)C)S2)cc1 (stereo not drawn) | – | · | · | · | ·
O=c1c2ccccc2nc2n1CCS2(=O)=O | · | – | 83.7 | – | –
Cc1cc(C)cc(Nc2nc3ccccc3c(=O)[nH]2)c1 | – | – | – | – | –
COc1ccccc1N1CCN(C(=O)c2ccc(C(C)(C)C)cc2)CC1 | – | – | 95.8 | – | –
CCOc1cc(N2CCOCC2)c(OCC)cc1NC(=O)CSc1n[nH]c(N)n1 | – | – | – | 21 | –
Cc1cc(C)c(NC(=O)COC(=O)c2ccc([N+](=O)[O-])s2)c(C)c1 | – | – | – | – | –
CCCn1c(=O)c(C(=O)NNC(=O)c2ccc(Cl)cc2Cl)c(O)c2ccccc21 | – | – | · | – | –
